Experimental data published in ChEMBL document CHEMBL3102720, “Structure-activity relationship study of permethyl ningalin B analogues as P-glycoprotein chemosensitizers” (J Med Chem, 2013).
Calls of active or inactive are those of the source. No cut-off for these calls is given here.

Experiments:
[1] = target: T1, ATP-dependent translocase ABCB1 (Homo sapiens, UniProt P08183); assay: Modulation of p-gp (unknown origin) transfected in human MDA435/LCC6MDR cells assessed as potentiation of paclitaxel-induced cytotoxicity at 1 uM after 5 days by MTS assay relative to untreated control; format: cell-based; details: 120 h
T1 sequence (P08183 whole entry): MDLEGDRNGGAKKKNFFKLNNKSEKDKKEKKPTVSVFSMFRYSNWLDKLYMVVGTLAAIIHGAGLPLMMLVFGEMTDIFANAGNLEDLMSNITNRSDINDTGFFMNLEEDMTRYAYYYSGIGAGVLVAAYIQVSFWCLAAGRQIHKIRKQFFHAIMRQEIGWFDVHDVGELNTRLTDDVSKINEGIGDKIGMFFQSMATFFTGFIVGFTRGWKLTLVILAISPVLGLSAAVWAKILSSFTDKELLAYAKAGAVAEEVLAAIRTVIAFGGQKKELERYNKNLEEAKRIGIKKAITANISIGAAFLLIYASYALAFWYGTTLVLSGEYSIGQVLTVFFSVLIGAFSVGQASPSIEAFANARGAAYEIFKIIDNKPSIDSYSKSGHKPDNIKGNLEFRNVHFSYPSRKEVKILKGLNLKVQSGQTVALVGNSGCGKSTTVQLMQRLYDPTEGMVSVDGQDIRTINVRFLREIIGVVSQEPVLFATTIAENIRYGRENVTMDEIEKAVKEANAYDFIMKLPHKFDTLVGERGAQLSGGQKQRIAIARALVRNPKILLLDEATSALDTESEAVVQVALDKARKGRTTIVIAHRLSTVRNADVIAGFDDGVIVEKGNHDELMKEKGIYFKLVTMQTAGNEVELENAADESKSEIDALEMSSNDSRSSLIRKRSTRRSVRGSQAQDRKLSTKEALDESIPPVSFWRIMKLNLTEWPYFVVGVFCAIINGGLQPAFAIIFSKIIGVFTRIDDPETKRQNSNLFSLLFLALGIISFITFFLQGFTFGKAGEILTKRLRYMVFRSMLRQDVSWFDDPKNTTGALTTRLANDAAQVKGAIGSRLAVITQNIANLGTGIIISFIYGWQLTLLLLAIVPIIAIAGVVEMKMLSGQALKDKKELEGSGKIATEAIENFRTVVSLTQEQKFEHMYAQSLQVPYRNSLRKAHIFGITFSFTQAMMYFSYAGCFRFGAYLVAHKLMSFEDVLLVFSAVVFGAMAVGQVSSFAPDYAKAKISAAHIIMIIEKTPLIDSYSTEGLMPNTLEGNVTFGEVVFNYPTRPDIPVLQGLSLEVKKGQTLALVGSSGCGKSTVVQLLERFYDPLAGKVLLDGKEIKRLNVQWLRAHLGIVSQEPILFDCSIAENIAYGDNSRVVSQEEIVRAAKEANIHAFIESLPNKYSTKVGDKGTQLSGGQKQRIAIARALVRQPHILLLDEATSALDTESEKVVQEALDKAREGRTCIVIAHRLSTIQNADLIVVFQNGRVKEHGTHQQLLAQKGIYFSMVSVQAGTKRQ
Summary of the method: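 6000 LCC6MDR or LCC6 cells per well co-incubated with paclitaxel with or without 1 μM modulator for 5 days at 37 °C. […] RF = IC50 without modulator divided by IC50 with modulator. N = 2–3 experiments; mean ± SEM.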

[2] = Cytotoxicity against human MDA435/LCC6 cells assessed as growth inhibition after 3 days by MTS assay; format: functional, cell-based; details: MDA-435/LCC6, 72 h
Summary of the method: (§1)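 10 000 cells per well exposed to a concentration series of analogue for 3 days at 37 °C. Growth read by MTS proliferation assay and IC50 determined. Cells were cultured in DMEM with 10% heat-inactivated FBS and penicillin/streptomycin at 37 °C under 5% CO2.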

MDA-435/LCC6 = assay: Induction of doxorubicin accumulation in human MDA435/LCC6 cells at 1 uM after 150 mins by spectrofluorometric analysis; format: functional, cell-based
Summary of the method: (§2)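 1 × 10^6 LCC6 or LCC6MDR cells incubated with 20 μM doxorubicin plus 1 μM analogue at 37 °C for 150 min; 0.1% DMSO served as negative control. Cells were washed with cold PBS and lysed in 0.75 M HCl/0.2% Triton X-100 in 2-propanol. Supernatant DOX fluorescence was read at ex 460/em 610 nm. N = 3–5 experiments; Student's t test.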

[3] = target: T1, ATP-dependent translocase ABCB1; assay: Modulation of p-gp (unknown origin) transfected in human MDA435/LCC6MDR cells assessed as induction of doxorubicin accumulation at 1 uM after 150 mins by spectrofluorometric analysis relative to control; format: cell-based; details: 2.5 h; summary of the method: as §2
P-gp (unknown origin) = assay: Therapeutic index, ratio of IC50 for mouse L929 cells to EC50 for modulation of p-gp (unknown origin) transfected in human MDA435/LCC6MDR cells assessed as reversal of paclitaxel resistance; format: cell-based; details: read-out: Ratio IC50/EC50
Summary of the method: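 Therapeutic index = L929 cytotoxicity IC50 (10 000 cells, 3-day MTS) divided by EC50 for reversing paclitaxel resistance in LCC6MDR (5-day MTS co-incubation with modulator series). N = 2–5 experiments.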

[4] = target: Multidrug resistance-associated protein 1 (Homo sapiens, UniProt P33527); assay: Modulation of MRP1 (unknown origin) transfected in human 2008/MRP1 cells assessed as potentiation of doxorubicin-induced cytotoxicity at 1 uM after 5 days by MTS assay relative to untreated control; format: cell-based; details: 2008/mrp1, 120 h
Multidrug resistance-associated protein 1, sequence (P33527 whole entry): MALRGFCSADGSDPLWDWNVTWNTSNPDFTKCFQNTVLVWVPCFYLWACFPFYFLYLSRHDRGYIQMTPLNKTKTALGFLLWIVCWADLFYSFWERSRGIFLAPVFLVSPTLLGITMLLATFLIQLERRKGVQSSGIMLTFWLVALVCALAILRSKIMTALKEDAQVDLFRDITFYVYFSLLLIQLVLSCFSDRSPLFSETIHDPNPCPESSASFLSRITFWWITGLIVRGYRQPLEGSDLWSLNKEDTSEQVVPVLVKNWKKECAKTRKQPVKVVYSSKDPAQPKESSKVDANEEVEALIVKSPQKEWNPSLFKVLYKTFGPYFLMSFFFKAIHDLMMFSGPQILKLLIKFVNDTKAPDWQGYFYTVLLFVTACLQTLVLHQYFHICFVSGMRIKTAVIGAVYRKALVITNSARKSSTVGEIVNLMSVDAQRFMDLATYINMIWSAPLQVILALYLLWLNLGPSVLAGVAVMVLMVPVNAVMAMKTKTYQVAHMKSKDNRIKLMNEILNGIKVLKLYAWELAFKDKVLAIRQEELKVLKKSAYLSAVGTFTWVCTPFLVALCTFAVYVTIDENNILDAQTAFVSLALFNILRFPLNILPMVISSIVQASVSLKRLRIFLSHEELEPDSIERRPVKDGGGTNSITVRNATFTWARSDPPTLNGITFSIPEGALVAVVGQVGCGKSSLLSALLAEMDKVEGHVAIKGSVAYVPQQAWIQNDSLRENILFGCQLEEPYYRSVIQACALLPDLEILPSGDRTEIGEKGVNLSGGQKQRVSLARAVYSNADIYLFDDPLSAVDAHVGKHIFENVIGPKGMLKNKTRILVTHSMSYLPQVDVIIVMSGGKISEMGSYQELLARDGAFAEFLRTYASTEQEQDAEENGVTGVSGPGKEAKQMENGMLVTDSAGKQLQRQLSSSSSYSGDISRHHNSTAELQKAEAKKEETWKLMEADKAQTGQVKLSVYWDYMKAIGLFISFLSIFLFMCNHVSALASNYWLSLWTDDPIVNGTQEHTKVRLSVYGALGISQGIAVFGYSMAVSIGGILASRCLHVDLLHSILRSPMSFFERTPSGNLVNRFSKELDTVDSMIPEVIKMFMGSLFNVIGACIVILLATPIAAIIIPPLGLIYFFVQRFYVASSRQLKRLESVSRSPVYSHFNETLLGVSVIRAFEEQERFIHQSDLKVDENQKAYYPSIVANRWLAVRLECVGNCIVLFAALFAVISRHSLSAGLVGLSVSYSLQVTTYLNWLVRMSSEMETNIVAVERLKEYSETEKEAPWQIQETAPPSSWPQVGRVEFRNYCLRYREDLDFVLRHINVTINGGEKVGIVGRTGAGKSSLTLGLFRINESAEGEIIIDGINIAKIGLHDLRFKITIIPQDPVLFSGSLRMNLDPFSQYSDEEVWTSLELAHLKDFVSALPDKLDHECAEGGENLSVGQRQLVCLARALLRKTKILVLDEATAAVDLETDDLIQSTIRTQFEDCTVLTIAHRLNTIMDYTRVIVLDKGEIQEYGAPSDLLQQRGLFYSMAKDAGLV

Homo sapiens [5] = organism: Homo sapiens; assay: Ratio of verapamil EC50 to compound EC50 for modulation of p-gp (unknown origin) transfected in human MDA435/LCC6MDR cells assessed as reversal of paclitaxel resistance; format: cell-based
[6] = target: T2, Broad substrate specificity ATP-binding cassette transporter ABCG2 (Homo sapiens, UniProt Q9UNQ0); assay: Modulation of BCRP (unknown origin) transfected in human HEK293/R2 cells assessed as potentiation of topotecan-induced cytotoxicity at 1 uM after 5 days by MTS assay relative to untreated control; format: cell-based; details: hek293/r2, 120 h
T2 sequence (Q9UNQ0 whole entry): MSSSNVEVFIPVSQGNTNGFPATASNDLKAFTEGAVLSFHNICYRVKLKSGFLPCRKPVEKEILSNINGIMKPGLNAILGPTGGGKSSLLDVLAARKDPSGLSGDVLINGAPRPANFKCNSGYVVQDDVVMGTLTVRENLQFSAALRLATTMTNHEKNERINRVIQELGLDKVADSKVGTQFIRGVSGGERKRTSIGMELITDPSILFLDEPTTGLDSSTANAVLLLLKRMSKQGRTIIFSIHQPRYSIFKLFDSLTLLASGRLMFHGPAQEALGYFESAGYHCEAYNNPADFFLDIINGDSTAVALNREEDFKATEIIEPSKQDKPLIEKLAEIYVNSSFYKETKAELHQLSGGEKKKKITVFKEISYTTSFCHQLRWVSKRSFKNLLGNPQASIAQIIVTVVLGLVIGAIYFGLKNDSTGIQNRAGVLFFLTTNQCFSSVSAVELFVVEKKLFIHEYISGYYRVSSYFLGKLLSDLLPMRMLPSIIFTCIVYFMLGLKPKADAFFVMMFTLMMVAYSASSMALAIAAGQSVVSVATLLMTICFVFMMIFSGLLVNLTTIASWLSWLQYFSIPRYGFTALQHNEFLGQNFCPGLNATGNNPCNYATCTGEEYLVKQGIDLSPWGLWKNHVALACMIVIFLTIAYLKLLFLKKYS
Summary of the method: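 4500 HEK293/R2 or HEK293/pcDNA3.1 cells per well co-incubated with topotecan with or without 1 μM modulator for 5 days at 37 °C. Readout was MTS/PMS absorbance at 490 nm after 2 h. RF = IC50 without modulator divided by IC50 with modulator. N = 2–4 experiments.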

L929 = assay: Cytotoxicity against mouse L929 cells assessed as growth inhibition after 3 days by MTS assay; format: cell-based; details: L929, 72 h; summary of the method: as §1
[7] = Cytotoxicity against human MDA435/LCC6MDR cells assessed as growth inhibition after 3 days by MTS assay; format: functional, cell-based; details: 72 h; summary of the method: as §1
[8] = target: T1, ATP-dependent translocase ABCB1; assay: Inhibition of p-gp (unknown origin) transfected in human MDA435/LCC6MDR cells assessed as reversal of doxorubicin drug resistance relative to control; format: cell-based
Homo sapiens [9] = organism: Homo sapiens; assay: Ratio of compound activity to verapamil activity for modulation of p-gp (unknown origin) transfected in human MDA435/LCC6MDR cells assessed as potentiation of paclitaxel-induced cytotoxicity; format: cell-based
[10] = Drug uptake in human MDA435/LCC6 cells at 20 to 200 uM after 150 mins by reverse phase-HPLC analysis; format: ADME, cell-based; details: mda-435/lcc6, 2.5 h
Summary of the method: (§3)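 3 × 10^6 LCC6 or LCC6MDR cells incubated with 20 or 200 μM analogue at 37 °C for 150 min. Cells were then pelleted, washed with cold PBS pH 7.4, lysed in 100% methanol by vortexing for 5 min and spun. The supernatant was analysed by reversed-phase C18 HPLC with UV-vis detection. N = 2 independent experiments.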

[11] = target: T1, ATP-dependent translocase ABCB1; assay: Modulation of p-gp (unknown origin) transfected in human MDA435/LCC6MDR cells assessed as increase in intracellular drug accumulation at 20 to 200 uM after 150 mins by reverse phase-HPLC analysis; format: cell-based; details: 2.5 h; summary of the method: as §3

| Structure (SMILES) | fold change (FC) [1] | other results |
| --- | --- | --- |
| COc1ccc(C(=O)CN2C(=O)C(c3cc(OC)c(OC)c(OC)c3)=C(c3cc(OC)c(OC)c(OC)c3)C2=O)cc1OC | 3.3 | – |
| C=CCOc1cc(CN2C(=O)C(c3ccc(OC)c(OC)c3)=C(c3ccc(OC)c(OC)c3)C2=O)cc(OCC=C)c1OCC=C | 3.8 | – |
| COc1ccc(C2=C(c3ccc(OC)c(OC)c3)C(=O)N(CC(=O)O)C2=O)cc1OC | 0.9 | – |
| COc1ccc(C2=C(c3cc(OC)c(OC)c(OC)c3)C(=O)N(c3cc(OC)c(OC)c(OC)c3)C2=O)cc1OC | 1.5 | – |
| CCOc1cc(CN2C(=O)C(c3ccc(OC)c(OC)c3)=C(c3ccc(OC)c(OC)c3)C2=O)cc(OCC)c1OCC | 1.9 | – |
| COc1ccc(C2=C(c3ccc(OC)c(OC)c3)C(=O)N(CCn3cnc4c(N)ncnc43)C2=O)cc1OC | 1.7 | – |
| COc1ccc(C2=C(c3ccc(OC)c(OC)c3)C(=O)N(Cc3cc(OC(C)C)c(OC(C)C)c(OC(C)C)c3)C2=O)cc1OC | 8.5 | – |
| COc1ccc(C2=C(c3ccc(OC)c(OC)c3)C(=O)N(CC(=O)OC(C)(C)C)C2=O)cc1OC | 3.3 | – |
| COc1ccc(C2=C(c3cc(OC)c(OC)c(OC)c3)C(=O)N(CC(=O)c3ccc(OCc4ccccc4)c(OC)c3)C2=O)cc1OC | 42.7 | IC50 [2]: > 100 µM; Activity (MDA-435/LCC6): inactive; fold change (FC) [3]: 2.3; selectivity ratio (P-gp (unknown origin)): > 909; fold change (FC) [4]: 1.2; Ratio EC50 (Homo sapiens [5]): 4.1; fold change (FC) [6]: 8.2; IC50 (L929): > 100 µM; IC50 [7]: > 100 µM; fold change (FC) [8]: 5.6 |
| COc1ccc(C2=C(c3ccc(OC)c(OC)c3)C(=O)N(CCn3cnc4c(=O)n(C)c(=O)n(C)c43)C2=O)cc1OC | 1.2 | – |
| COc1ccc(C2=C(c3cc(OC)c(OC)c(OC)c3)C(=O)N(CC(=O)c3ccc(OCc4ccccc4)cc3)C2=O)cc1OC | 16.8 | – |
| COc1ccc(C2=C(c3cc(OC)c(OC)c(OC)c3)C(=O)N(Cc3cc(OC)c(OC)c(OC)c3)C2=O)cc1OC | 7.4 | – |
| COc1ccc(C(=O)CN2C(=O)C(c3ccc(OC)c(OC)c3)=C(c3cc(OC)c(OC)c(OC)c3)C2=O)cc1OC | 5.1 | – |
| COc1ccc(CN2C(=O)C(c3ccc(OC)c(OC)c3)=C(c3cc(OC)c(OC)c(OC)c3)C2=O)cc1 | 18 | Ratio (Homo sapiens [9]): 4 |
| COc1ccc(C2=C(c3ccc(OC)c(OC)c3)C(=O)N(CC(=O)c3ccc(OCc4ccccc4)c(OC)c3)C2=O)cc1OC | 42.7 | IC50 [2]: > 100 µM; Activity (MDA-435/LCC6): inactive; fold change (FC) [3]: 2.2; Drug uptake [10]: Active; selectivity ratio (P-gp (unknown origin)): > 1070; fold change (FC) [4]: 1.1; Ratio EC50 (Homo sapiens [5]): 4.8; fold change (FC) [6]: 6.9; IC50 (L929): > 100 µM; IC50 [7]: > 100 µM; Activity [11]: Active; fold change (FC) [8]: 5.6 |
| COc1ccc(CN2C(=O)C(c3ccc(OC)c(OC)c3)=C(c3cc(OC)c(OC)c(OC)c3)C2=O)cc1OC | 13.2 | – |
| COc1ccc(C2=C(c3ccc(OC)c(OC)c3)C(=O)N(CC(=O)c3ccc(OCc4ccccc4)cc3)C2=O)cc1OC | 10.4 | – |
| COc1ccc(C(=O)CN2C(=O)C(c3ccc(OC)c(OC)c3)=C(c3cc(OC)c(OC)c(OC)c3)C2=O)cc1 | 7.2 | – |
| COc1ccc(C(=O)CN2C(=O)C(c3cc(OC)c(OC)c(OC)c3)=C(c3cc(OC)c(OC)c(OC)c3)C2=O)cc1 | 4.9 | – |
| COc1ccc(CCN2C(=O)C(c3ccc(OC)c(OC)c3)=C(c3cc(OC)c(OC)c(OC)c3)C2=O)cc1OC | 4.6 | – |
| COc1ccc(C2=C(c3ccc(OC)c(OC)c3)C(=O)N(CC(=O)c3cc(OC)c(OC)c(OC)c3)C2=O)cc1OC | 9.3 | – |
| COc1ccc(CCN2C(=O)C(c3ccc(OC)c(OC)c3)=C(c3cc(OC)c(OC)c(OC)c3)C2=O)cc1 | 12.7 | – |
| C=CCOc1cc(CN2C(=O)C(c3ccc(OC)c(OC)c3)=C(c3cc(OC)c(OC)c(OC)c3)C2=O)cc(OCC=C)c1OCC=C | 6.8 | – |
| CCOC(=O)CN1C(=O)C(c2ccc(OC)c(OC)c2)=C(c2ccc(OC)c(OC)c2)C1=O | 7 | – |
| COc1cc(C(=O)CN2C(=O)C(c3cc(OC)c(OC)c(OC)c3)=C(c3cc(OC)c(OC)c(OC)c3)C2=O)cc(OC)c1OC | 1.8 | – |
| COc1ccc(C2=C(c3cc(OC)c(OC)c(OC)c3)C(=O)N(CC(=O)c3cc(OC)c(OC)c(OC)c3)C2=O)cc1OC | 3.8 | – |
| COc1ccc(CCN(C)CCCC(C#N)(c2ccc(OC)c(OC)c2)C(C)C)cc1OC (stereo not given) | – | Activity (MDA-435/LCC6): inactive |
